In publication PMC7880896 (European journal of medicinal chemistry, 2020):
Read-outs that look alike come from different tables or passages of the source. One block for each compound: values may come before it.

Columns and labels:
U87MG cells = test: MTT antiproliferative assay on U87MG glioblastoma cells; format: cell-based, human; conditions: for viability at 10 µM: Homo sapiens, U-87 MG, read-out: % Viability U87MG, 10 μM, ± SD
HEK293 cells = test: MTT cytotoxicity assay on HEK293 healthy cell line; format: cell-based, human
How it was run: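 HEK293 cells were seeded 24 h before treatment. Compound was dissolved in DMSO (<1%) and diluted in DMEM, tested up to 100 μM. After 24 and 48 h exposure, wells were washed with D-PBS, and MTT from a 5 mg/mL stock was added for 4 h. Formazan was solubilised in DMSO and absorbance read at 540 nm. At least three independent experiments; IC50 given as mean ± SD.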

[1] = molecular target: human adenosine A2A receptor (Homo sapiens, UniProt P29274); test: Adenosine A2A receptor radioligand binding; conditions: read-out: Inhibition of A2A receptor radioligand binding
How it was run: (§1)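 Membranes came from CHO cells expressing recombinant human A1 and HEK293 cells expressing human A2A. Cells were homogenised, centrifuged at 4°C and stored in buffer with 3 U/mL adenosine deaminase. Test compound (1 μM) was incubated with A1 membranes (40 μg) plus 2 nM [3H]DPCPX, or A2A membranes (20 μg) plus 15 nM [3H]ZM241385. Incubation was 60 min, 25°C, in 50 mM Tris-HCl pH 7.4 with 10 mM MgCl2. Bound ligand was GF/B-filtered and scintillation-counted.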

U87MG cell line = conditions: read-out: IC50 on U87MG cell line; cited from earlier work
MCF7 cells = test: MTT antiproliferative assay on MCF7 cells; format: cell-based, human; conditions: read-out: IC50 MCF7, mean ± SD
How it was run: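 MCF7 cells were kept in DMEM/F-12 with 10% FBS, penicillin/streptomycin and L-glutamine, passaged every 3 days, and seeded 24 h before treatment. Compound was dissolved in DMSO (<1%) and diluted in DMEM. After 24 and 48 h exposure, cells were washed with D-PBS and given MTT from a 5 mg/mL stock for 4 h. Formazan was dissolved in DMSO and read at 540 nm. At least three independent experiments; mean ± SD.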

[2] = molecular target: T1, human adenosine A1 receptor (Homo sapiens, UniProt P30542); test: Adenosine A1 receptor radioligand binding; conditions: read-out: Inhibition of A1 receptor radioligand binding
T1 sequence (P30542 1-326): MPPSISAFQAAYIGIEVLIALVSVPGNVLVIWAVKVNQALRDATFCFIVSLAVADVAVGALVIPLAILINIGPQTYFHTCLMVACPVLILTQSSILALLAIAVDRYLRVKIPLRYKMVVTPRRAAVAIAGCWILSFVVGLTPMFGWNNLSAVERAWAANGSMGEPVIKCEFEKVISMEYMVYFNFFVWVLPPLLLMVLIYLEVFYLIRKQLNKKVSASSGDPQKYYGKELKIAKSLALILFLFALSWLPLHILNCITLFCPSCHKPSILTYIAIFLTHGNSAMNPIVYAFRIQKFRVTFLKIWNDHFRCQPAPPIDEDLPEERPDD
How it was run: as §1

[3] = Homo sapiens, HEK293, read-out: IC50 HEK293

Sequence of human adenosine A2A receptor (P29274 whole entry): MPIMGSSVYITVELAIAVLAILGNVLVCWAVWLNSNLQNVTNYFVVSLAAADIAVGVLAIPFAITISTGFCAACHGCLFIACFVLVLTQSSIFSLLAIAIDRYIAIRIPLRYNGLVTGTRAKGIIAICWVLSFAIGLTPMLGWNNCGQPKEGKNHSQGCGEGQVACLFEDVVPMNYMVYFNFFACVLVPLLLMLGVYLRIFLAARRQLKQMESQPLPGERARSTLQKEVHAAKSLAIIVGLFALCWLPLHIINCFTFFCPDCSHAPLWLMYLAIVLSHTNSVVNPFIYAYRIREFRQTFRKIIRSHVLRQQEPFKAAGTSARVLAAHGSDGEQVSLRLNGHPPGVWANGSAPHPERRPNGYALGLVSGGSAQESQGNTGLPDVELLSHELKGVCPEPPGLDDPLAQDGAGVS

SMILES: COc1ccc(-c2nc(SCC(=O)c3sc(-c4ccccc4)nc3C)[nH]c(=O)c2C#N)cc1OC [Compound 4d, 4-(3,4-dimethoxyphenyl)-2-((2-(4-methyl-2-phenylthiazol-5-yl)-2-oxoethyl)thio)-6-oxo-1,6-dihydropyrimidine-5-carbonitrile]
viability at 10 µM (U87MG cells): < 70%

inhibition at 1 µM [1]: -22%
SMILES: COc1ccc(-c2nc(SCC(=O)c3sc(-c4ccc(Cl)cc4)nc3C)nc(N)c2C#N)cc1 [Compound 5h, 4-amino-2-((2-(2-(4-chlorophenyl)-4-methylthiazol-5-yl)-2-oxoethyl)thio)-6-(4-methoxyphenyl)pyrimidine-5-carbonitrile]
IC50 (HEK293 cells; [3]): > 100 µM

SMILES: COc1ccc(-c2nc(C)c(C(=O)CSc3nc(N)c(C#N)c(-c4ccccc4)n3)s2)cc1 [Compound 5d, 4-amino-2-((2-(2-(4-methoxyphenyl)-4-methylthiazol-5-yl)-2-oxoethyl)thio)-6-phenylpyrimidine-5-carbonitrile]
IC50 (HEK293 cells; [3]): > 100 µM

SMILES: Cc1nc(-c2ccccc2)sc1C(=O)CSc1nc(-c2ccc(Cl)cc2)c(C#N)c(=O)[nH]1 [Compound 4f, 4-(4-chlorophenyl)-2-((2-(4-methyl-2-phenylthiazol-5-yl)-2-oxoethyl)thio)-6-oxo-1,6-dihydropyrimidine-5-carbonitrile]
IC50 (HEK293 cells; [3]): > 100 µM

SMILES: COc1ccc(-c2nc(SCC(=O)c3sc(-c4ccc(Cl)cc4)nc3C)[nH]c(=O)c2C#N)cc1OC [Compound 4t, 2-((2-(2-(4-chlorophenyl)-4-methylthiazol-5-yl)-2-oxoethyl)thio)-4-(3,4-dimethoxyphenyl)-6-oxo-1,6-dihydropyrimidine-5-carbonitrile]
IC50 (HEK293 cells; [3]): > 100 µM

SMILES: COc1ccc(-c2nc(C)c(C(=O)CSc3nc(-c4ccc(OC)cc4)c(C#N)c(=O)[nH]3)s2)cc1 [Compound 4k, 4-(4-methoxyphenyl)-2-((2-(2-(4-methoxyphenyl)-4-methylthiazol-5-yl)-2-oxoethyl)thio)-6-oxo-1,6-dihydropyrimidine-5-carbonitrile]
IC50 (HEK293 cells; [3]): > 100 µM

SMILES: Cc1nc(-c2ccccc2)sc1C(=O)CSc1nc(-c2ccc3c(c2)OCO3)c(C#N)c(=O)[nH]1 [Compound 4h, 4-(benzo[d][1,3]dioxol-5-yl)-2-((2-(4-methyl-2-phenylthiazol-5-yl)-2-oxoethyl)thio)-6-oxo-1,6-dihydropyrimidine-5-carbonitrile]
IC50 (HEK293 cells; [3]): > 100 µM

SMILES: COc1ccc(-c2nc(C)c(C(=O)CSc3nc(-c4ccc5c(c4)OCO5)c(C#N)c(=O)[nH]3)s2)cc1 [Compound 4p, 4-(benzo[d][1,3]dioxol-5-yl)-2-((2-(2-(4-methoxyphenyl)-4-methylthiazol-5-yl)-2-oxoethyl)thio)-6-oxo-1,6-dihydropyrimidine-5-carbonitrile]
IC50 (HEK293 cells; [3]): > 100 µM

SMILES: Cn1nnc2c(C(N)=O)ncn2c1=O [temozolomide]
IC50 (U87MG cell line): 130 to 171 µM

SMILES: COc1ccc(-c2nc(C)c(C(=O)CSc3nc(-c4cccc(OC)c4)c(C#N)c(=O)[nH]3)s2)cc1 [Compound 4j, 4-(3-methoxyphenyl)-2-((2-(2-(4-methoxyphenyl)-4-methylthiazol-5-yl)-2-oxoethyl)thio)-6-oxo-1,6-dihydropyrimidine-5-carbonitrile]
viability at 10 µM (U87MG cells): < 70%

SMILES: Cc1nc(-c2ccccc2)sc1C(=O)CSc1nc(-c2cccc(Cl)c2)c(C#N)c(=O)[nH]1 [Compound 4e, 4-(3-chlorophenyl)-2-((2-(4-methyl-2-phenylthiazol-5-yl)-2-oxoethyl)thio)-6-oxo-1,6-dihydropyrimidine-5-carbonitrile]
IC50 (HEK293 cells; [3]): > 100 µM

SMILES: COc1ccc(-c2nc(SCC(=O)c3sc(-c4ccc(Cl)cc4)nc3C)[nH]c(=O)c2C#N)cc1 [Compound 4s, 2-((2-(2-(4-chlorophenyl)-4-methylthiazol-5-yl)-2-oxoethyl)thio)-4-(4-methoxyphenyl)-6-oxo-1,6-dihydropyrimidine-5-carbonitrile]
IC50 (HEK293 cells; [3]): > 100 µM

SMILES: N.N.[Cl][Pt][Cl] [cisplatin, reference compound]
IC50 (HEK293 cells; read-out: IC50 HEK293, MTT, mean ± SD, ND = viability higher than 50% at 100 μM): 8.44 ± 0.86 µM
IC50 (U87MG cells; read-out: IC50 U87MG, MTT, mean ± SD): 1.67 ± 0.04 µM
IC50 (MCF7 cells): 2.51 ± 0.29 µM

inhibition at 1 µM [2]: -23%
SMILES: Cc1nc(-c2ccccc2)sc1C(=O)CSc1nc(N)c(C#N)c(-c2ccc(Cl)cc2)n1 [Compound 5c, 4-amino-6-(4-chlorophenyl)-2-((2-(4-methyl-2-phenylthiazol-5-yl)-2-oxoethyl)thio)pyrimidine-5-carbonitrile]
IC50 (HEK293 cells; [3]): > 100 µM

SMILES: COc1ccc(-c2nc(C)c(C(=O)CSc3nc(-c4ccccc4)c(C#N)c(=O)[nH]3)s2)cc1 [Compound 4i, 2-((2-(2-(4-methoxyphenyl)-4-methylthiazol-5-yl)-2-oxoethyl)thio)-6-oxo-4-phenyl-1,6-dihydropyrimidine-5-carbonitrile]
IC50 (HEK293 cells; [3]): > 100 µM

inhibition at 1 µM [1]: -18%
SMILES: COc1ccc(-c2nc(C)c(C(=O)CSc3nc(N)c(C#N)c(-c4ccc(OC)cc4)n3)s2)cc1 [Compound 5e, 4-amino-6-(4-methoxyphenyl)-2-((2-(2-(4-methoxyphenyl)-4-methylthiazol-5-yl)-2-oxoethyl)thio)pyrimidine-5-carbonitrile]
IC50 (HEK293 cells; [3]): > 100 µM
cytotoxic effect on HEK293 (in words) (HEK293 cells; healthy cell line): no cytotoxic effect even at high concentrations

SMILES: COc1ccc(-c2nc(SCC(=O)c3sc(-c4ccccc4)nc3C)nc(N)c2C#N)cc1 [Compound 5b, 4-amino-6-(4-methoxyphenyl)-2-((2-(4-methyl-2-phenylthiazol-5-yl)-2-oxoethyl)thio)pyrimidine-5-carbonitrile]
IC50 (HEK293 cells; [3]): > 100 µM

SMILES: COc1ccc(-c2nc(C)c(C(=O)CSc3nc(-c4ccc(OC)c(OC)c4)c(C#N)c(=O)[nH]3)s2)cc1 [Compound 4l, 4-(3,4-dimethoxyphenyl)-2-((2-(2-(4-methoxyphenyl)-4-methylthiazol-5-yl)-2-oxoethyl)thio)-6-oxo-1,6-dihydropyrimidine-5-carbonitrile]
viability at 10 µM (U87MG cells): < 70%

SMILES: Cc1nc(-c2ccc(Cl)cc2)sc1C(=O)CSc1nc(-c2ccccc2)c(C#N)c(=O)[nH]1 [Compound 4q, 2-((2-(2-(4-chlorophenyl)-4-methylthiazol-5-yl)-2-oxoethyl)thio)-6-oxo-4-phenyl-1,6-dihydropyrimidine-5-carbonitrile]
IC50 (HEK293 cells; [3]): > 100 µM

SMILES: Cc1nc(-c2ccc(Cl)cc2)sc1C(=O)CSc1nc(N)c(C#N)c(-c2ccccc2)n1 [Compound 5g, 4-amino-2-((2-(2-(4-chlorophenyl)-4-methylthiazol-5-yl)-2-oxoethyl)thio)-6-phenylpyrimidine-5-carbonitrile]
IC50 (HEK293 cells; [3]): > 100 µM

SMILES: COc1ccc(-c2nc(C)c(C(=O)CSc3nc(-c4cccc(Cl)c4)c(C#N)c(=O)[nH]3)s2)cc1 [Compound 4m, 4-(3-chlorophenyl)-2-((2-(2-(4-methoxyphenyl)-4-methylthiazol-5-yl)-2-oxoethyl)thio)-6-oxo-1,6-dihydropyrimidine-5-carbonitrile]
IC50 (HEK293 cells; [3]): > 100 µM
